Measured values as given in ChEMBL document CHEMBL1135742, “Modification of the structure of a metallopeptide: synthesis and biological evaluation of (111)In-labeled DOTA-conjugated rhenium-cyclized alpha-MSH analogues” (J Med Chem, 2002).

What was measured:
Type in all cases: functional, organism-based
Mus musculus [1] = species: Mus musculus; test: Uptake of [111In]-labeled compound in blood at 2 hr pi in the presence of […]
Outline: (§1)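 C57 BL/6 female mice, 7–8 weeks old, inoculated s.c. in right flank with 1×10^6 B16/F1 melanoma cells. Used 9–10 days later at tumor weight ~500 mg. […] HPLC-purified 111In-DOTA peptide (neutral pH) given via tail vein, with or without […]. Killed 2 h pi. Tissues weighed and gamma-counted. Uptake expressed as % ID/g.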

Mus musculus [2] = species: Mus musculus; test: Uptake of [111In]-labeled compound in heart at 2 hr pi in the absence of […]; outline: as §1
Mus musculus [3] = species: Mus musculus; test: Uptake of [111In]-labeled compound in lung at 2 hr pi in the absence of […]; outline: as §1
Mus musculus [4] = species: Mus musculus; test: Uptake of [111In]-labeled compound in pancreas at 2 hr pi in the absence of 10 mg NDP; outline: as §1
Mus musculus [5] = species: Mus musculus; test: Uptake of [111In]-labeled compound in spleen at 2 hr pi in the absence of 10 mg NDP; outline: as §1
Mus musculus [6] = species: Mus musculus; test: Uptake of [111In]-labeled compound in spleen at 2 hr pi in the presence of 10 mg NDP; outline: as §1
Mus musculus [7] = species: Mus musculus; test: Uptake of [111In]-labeled compound in tumor at 2 hr pi in the absence of […]; outline: as §1

Question: Which results are given for DOTA-ReCCEHdFRWCRPV-NH2?
Answer: ID/g (Mus musculus [1]): 0.27%; ID/g (Mus musculus [2]): 0.07%; ID/g (Mus musculus [3]): 0.3%; ID/g (Mus musculus [4]): 0.08%; ID/g (Mus musculus [5]): 0.27%; ID/g (Mus musculus [6]): 0.47%; ID/g (Mus musculus [7]): 17.3%
